Results as given in ChEMBL document CHEMBL4373680, “Small antibacterial molecules highly active against drug-resistant Staphylococcus aureus” (Medchemcomm, 2019).
Active and inactive are the calls of the source. The rule behind the calls is not given here.

Columns and labels:
Staphylococcus aureus [1] = assay: Antibacterial activity against Staphylococcus aureus ATCC 33591 assessed as increase in dead cells by measuring bright red fluorescence intensity at 32 ug/ml after 2 hrs by SYTO-9/propidium iodide staining based fluorescence microscopy analysis; format: functional, organism-based
How it was run: (§1)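 Mid-log cells (~10⁸ CFU/mL) pelleted and resuspended in 0.9% saline. Treated with 32 µg/mL compound for 2 h at 37 °C, pelleted and resuspended in saline. Stained with SYTO9 (3 µM) plus PI (15 µM) for 15 min in the dark, unbound dye removed, then imaged by fluorescence microscopy at 100×.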

[2] = Ratio of EC50 for dog MDCK cells to MIC for vancomycin-resistant Staphylococcus aureus clinical isolate 2; format: toxicity
Staphylococcus aureus [3] = assay: Antibacterial activity against methicillin-resistant Staphylococcus aureus ATCC 33591 after 24 hrs by tecan plate reader analysis; format: functional; details: ATCC 33591, 24 h
How it was run: (§2)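 Colony grown 24 h on NB agar at 37 °C, then 6 h in nutrient broth to mid-log (10⁸ CFU/mL by drop plating), diluted to 10⁵ CFU/mL in Mueller Hinton broth; added 9:1 to two-fold serial compound dilutions in MHB. Incubated 24 h, 37 °C; OD600 read. Triplicate per concentration, experiment run twice; MIC taken from the range of triplicate OD values.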

Escherichia coli = assay: Antibacterial activity against Escherichia coli MTCC 443 after 24 hrs by tecan plate reader analysis; format: functional; details: MTCC 443, 24 h
How it was run: (§3)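 Broth microdilution MIC. Glycerol stocks grown on MacConkey agar 24 h at 37 °C, then a single colony in nutrient broth 6 h to mid-log (~10⁸ CFU/mL). Cells diluted to 10⁵ CFU/mL in Mueller Hinton broth and added to two-fold compound dilutions. Incubated 24 h at 37 °C, OD600 read. Triplicate wells, experiment run twice.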

Acinetobacter baumannii = assay: Antibacterial activity against Acinetobacter baumannii MTCC 1425 after 24 hrs by tecan plate reader analysis; format: functional; details: MTCC 1425, 24 h; how it was run: as §3
Klebsiella pneumoniae = assay: Antibacterial activity against Klebsiella pneumoniae ATCC 700603 after 24 hrs by tecan plate reader analysis; format: functional; details: Klebsiella pneumoniae, 700603, 24 h; how it was run: as §3
[4] = Hemolytic activity in human erythrocytes after 1 hr; format: ADME, cell-based, Erythrocyte
How it was run: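 Heparinized donor blood. Erythrocytes washed three times in PBS and resuspended to 5 vol%, then mixed 3:1 with compound serially diluted in water. Incubated 1 h at 37 °C and centrifuged. Supernatant A540 read; % hemolysis relative to water and 0.1 vol% Triton-X controls.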

Staphylococcus aureus [5] = assay: Antibacterial activity against methicillin-resistant Staphylococcus aureus R3545 clinical isolate after 24 hrs by tecan plate reader analysis; format: functional; details: R3545, 24 h; how it was run: as §2
Staphylococcus aureus [6] = assay: Antibacterial activity against methicillin-resistant Staphylococcus aureus R3890 clinical isolate after 24 hrs by tecan plate reader analysis; format: functional; details: R3890, 24 h; how it was run: as §2
Staphylococcus aureus [7] = assay: Antibacterial activity against vancomycin-resistant Staphylococcus aureus clinical isolate 1 after 24 hrs by tecan plate reader analysis; format: functional; details: clinical isolate 1, 24 h; how it was run: as §2
Staphylococcus aureus [8] = assay: Antibacterial activity against vancomycin-resistant Staphylococcus aureus clinical isolate 4 after 24 hrs by tecan plate reader analysis; format: functional; details: clinical isolate 4, 24 h; how it was run: as §2
MDCK [9] = assay: Cytotoxicity against dog MDCK cells after 24 hrs by alamar blue assay; format: cell-based; details: Canis lupus familiaris
How it was run: (§4)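 About 10⁴ cells/well in DMEM with 10% FBS. Medium replaced with two-fold compound dilutions and incubated 24 h at 37 °C, 5% CO₂. Alamar Blue added for a further 4 h, absorbance 570 nm (600 nm reference). Viability normalized to untreated and 0.1% Triton-X wells. Triplicates; sigmoidal fit gives the 50% viability concentration.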

A549 [10] = assay: Cytotoxicity against human A549 cells after 24 hrs by alamar blue assay; format: cell-based; details: A549, 24 h; how it was run: as §4
Staphylococcus aureus [11] = assay: Bactericidal activity against metabolically inactive stationary phase of methicillin-resistant Staphylococcus aureus ATCC 33591 assessed as bacterial killing at 32 ug/ml incubated for 6 hrs followed by plating on agar plate for 24 hrs by visual counting analysis relative to control; format: functional
Staphylococcus aureus [12] = assay: Bactericidal activity against metabolically inactive stationary phase of methicillin-resistant Staphylococcus aureus R3545 assessed as bacterial killing at 32 ug/ml incubated for 6 hrs followed by plating on agar plate for 24 hrs by visual counting analysis relative to control; format: functional
Staphylococcus aureus [13] = assay: Bactericidal activity against metabolically inactive stationary phase methicillin-resistant Staphylococcus aureus ATCC 33591 assessed as log reduction in bacterial colony forming units at 32 ug/ml incubated for 6 hrs followed by plating on agar plate for 24 hrs by visual counting analysis; format: functional
Staphylococcus aureus [14] = assay: Bactericidal activity against metabolically inactive stationary phase methicillin-resistant Staphylococcus aureus R3545 assessed as log reduction in bacterial colony forming units at 32 ug/ml incubated for 6 hrs followed by plating on agar plate for 24 hrs by visual counting analysis; format: functional
Staphylococcus aureus [15] = assay: Induction of membrane permeabilization in Staphylococcus aureus ATCC 33591 assessed as increase in fluorescence intensity measured upto 28 mins by propidium iodide staining based fluorescence spectroscopic technique; format: functional, organism-based
How it was run: (§5)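 Mid-log MRSA washed in 5 mM HEPES and resuspended in 1:1 HEPES (5 mM) and glucose (5 mM). Propidium iodide added at 10 µM final. Baseline fluorescence (ex 535/em 617 nm) read 4 min, compound in water added, read to 28 min. Water control; triplicates averaged.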

Staphylococcus aureus [16] = assay: Induction of membrane permeabilization in Staphylococcus aureus R3545 assessed as increase in fluorescence intensity measured upto 28 mins by propidium iodide staining based fluorescence spectroscopic technique; format: functional, organism-based; how it was run: as §5
Staphylococcus aureus [17] = assay: Induction of membrane depolarization in Staphylococcus aureus ATCC 33591 assessed as increase in fluorescence intensity measured upto 28 mins by DiSC3 staining based fluorescence spectroscopic technique; format: functional, organism-based
How it was run: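 Mid-log MRSA washed in 5 mM HEPES pH 7.4 and resuspended in 1:1:1 HEPES (5 mM), glucose (5 mM) and KCl (100 mM). Loaded with DiSC3(5) at 2 µM final, 30 min in the dark. Baseline fluorescence (ex 622/em 670 nm) read 4 min, compound added, monitored to 28 min. Water control; triplicates averaged.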

Staphylococcus aureus [18] = assay: Antibacterial activity against Staphylococcus aureus ATCC 33591 assessed as decrease in live cells at 32 ug/ml after 2 hrs by SYTO-9/propidium iodide staining based fluorescence microscopy analysis; format: functional, organism-based; how it was run: as §1
Staphylococcus aureus [19] = assay: Antibacterial activity against Staphylococcus aureus ATCC 33591 using compound preincubated with human 50% plasma for 3 hrs and measured after 24 hrs by tecan-plate reader analysis; format: functional
How it was run: (§6)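 Compound mixed 1:1 with human plasma, human serum or mouse liver homogenate (50%) and held 3 h at 37 °C. Saline and PBS incubations served as controls. Mixtures two-fold diluted (saline for plasma/serum, PBS for homogenate), then MRSA ATCC33591 (~10⁵ CFU/mL in MHB) added.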

Staphylococcus aureus [20] = assay: Antibacterial activity against Staphylococcus aureus ATCC 33591 using compound preincubated with human 50% serum for 3 hrs and measured after 24 hrs by tecan-plate reader analysis; format: functional; how it was run: as §6
Staphylococcus aureus [21] = assay: Antibacterial activity against Staphylococcus aureus ATCC 33591 using compound preincubated with mouse 50% liver homogenate for 3 hrs and measured after 24 hrs by tecan-plate reader analysis; format: functional; details: ATCC 33591, Liver; how it was run: as §6
MDCK [22] = assay: Cytotoxicity against dog MDCK cells up to 128 ug/ml after 24 hrs by alamar blue assay; format: cell-based, Canis lupus familiaris; how it was run: as §4
A549 [23] = assay: Cytotoxicity against human A549 cells up to 128 ug/ml after 24 hrs by alamar blue assay; format: cell-based; details: a549, 24 h; how it was run: as §4

For `CCCCCCNC(=O)C[N+](C)(CCO)CCCCCCCCCCCC[N+](C)(CCO)CC(=O)NCCCCCC.O=C([O-])C(F)(F)F.O=C([O-])C(F)(F)F` (stereo unspecified), the Activity (Staphylococcus aureus [1]) was “Active”, the selectivity ratio [2] was 94 to 97 and the MIC (Staphylococcus aureus [3]) was 1 to 2 µg/mL. The MIC (Escherichia coli) was 2 µg/mL, the MIC (Acinetobacter baumannii) was 64 µg/mL and the MIC (Klebsiella pneumoniae) was 128 µg/mL. The HC50 at 1 h [4] was 577 µg/mL, the MIC (Staphylococcus aureus [5]) was 1 to 2 µg/mL and the MIC (Staphylococcus aureus [6]) was 2 µg/mL. It also gave an MIC (Staphylococcus aureus [7]) of 2 µg/mL, an MIC (Staphylococcus aureus [8]) of 2 µg/mL and an EC50 (MDCK [9]) of 188 µg/mL. For the same molecule, the EC50 (A549 [10]) was 194 µg/mL, the Activity (Staphylococcus aureus [11]) was >99% and the Activity (Staphylococcus aureus [12]) was >99%. The Activity (Staphylococcus aureus [13]) was 2.05 log10CFU/ml, the Activity (Staphylococcus aureus [14]) was 2.8 log10CFU/ml and the Activity (Staphylococcus aureus [15]) was “Dose-dependent effect”. For the same molecule, the Activity (Staphylococcus aureus [16]) was “Dose-dependent effect”, the Activity (Staphylococcus aureus [17]) was “Dose-dependent effect” and the inhibition (Staphylococcus aureus [18]) was “Active”. The MIC (Staphylococcus aureus [19]) was 4 µg/mL, the MIC (Staphylococcus aureus [20]) was 4 µg/mL and the MIC (Staphylococcus aureus [21]) was 4 µg/mL. For the same molecule, the Activity (MDCK [22]) was “Non-Toxic” and the Activity (A549 [23]) was “Non-Toxic”.
